The text below walks through data of ChEMBL document CHEMBL2401628, “Low toxicity and unprecedented anti-osteoclast activity of a simple sulfur-containing gem-bisphosphonate: a comparative study” (Eur J Med Chem, 2013).

For data set [1], the system named is Osteoclast. Nature of the data set: Inhibition of human osteoclast-mediated type 1 bone collagen degradation assessed as release of europium-labeled collagen fragments at 10 uM after 7 days by time-resolved fluorescence assay. It counts as functional, cell-based. The procedure, abridged:
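Adherent monocytes from Ficoll-isolated peripheral blood of healthy donors were seeded on human type I bone collagen and differentiated in osteoclast medium for 7 days. They were then exposed to three drug concentrations until day 14. Supernatant was mixed with fluorophore-releasing reagent and Europium-labelled fragments were read by time-resolved fluorescence (ex 340, em 615 nm). Values are the RFU ratio of treated to untreated osteoclasts, from 2 donors in quadruplicate.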

Data set [2] concerns Hydroxyapatite. Nature of the data set: Binding affinity to hydroxyapatite at 0.07 mmol up to 120 hrs by 31P NMR-spectroscopy relative to H3PO4.
Data set [3] concerns L929. Nature of the data set: Cytotoxicity against mouse L929 cells assessed as reduction of cell viability at 100 uM after 72 hrs by neutral-red uptake assay. Format: cell-based. Particulars: l929, 72 h. The procedure, abridged:
(§1)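 Mouse L929 fibroblasts in DMEM with 10% FCS, seeded 0.8 × 10³ cells/well and allowed to adhere 24 h. They were then exposed to serial dilutions of compound (stocks 10 mM in PBS pH 7.4) for 72 h; untreated medium served as negative control. Cells took up 0.4% neutral red diluted 1:80 for 2 h at 37 °C, and dye was extracted in 50% ethanol/1% acetic acid and read at 540 nm. Result is the OD ratio of treated to negative control, triplicate wells, 5 experiments.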

The test system of data set [4] is Osteoclast. Briefly: Inhibition of human osteoclast-mediated type 1 bone collagen degradation assessed as release of europium-labeled collagen fragments at 0.1 uM after 7 days by time-resolved fluorescence assay. It counts as functional, cell-based. The procedure, abridged:
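Mononuclear cells were seeded on Europium-labelled human type I collagen and cultured 7 days in differentiation medium, then drug was added; total culture time was 14 days. Released fragments in supernatant were measured by time-resolved fluorescence (excitation 340 nm, emission 615 nm). Result is the RFU ratio of treated to untreated osteoclasts, quadruplicate wells, 2 donors.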

Data set [5] has as its system PBMC. Nature of the data set: Antiosteoclast activity in human PBMC assessed as reduction of osteoclasts formation by measuring TRAcP positive multinucleated cells at 10 uM after 7 days. It counts as functional, cell-based. The method in brief:
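Blood mononuclear cells from healthy donors, adhered 1 h, then cultured 7 days in osteoclast differentiation medium with drug added from the start. Cells were fixed in 3% paraformaldehyde/2% sucrose, permeabilized in 0.5% Triton, and stained for TRAcP for 60 min at 37 °C. TRAcP-positive multinucleated cells were counted as % of untreated differentiated cultures, duplicate wells, 4 cultures from 2 donors.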

The subject of data set [6] is Osteoclast. Briefly: Induction of apoptosis in human osteoclasts at 100 uM after 7 days using Hoechst 33258 staining. Format: functional, cell-based. The procedure, abridged:
(§2)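 Blood mononuclear cells from donors were differentiated into osteoclasts for 7 days, then exposed to drug for a further 7 days. After fixing, cells were stained with phalloidin-TRITC 0.3 mg/mL plus Hoechst 33258 for 30 min at room temperature. Multinucleated F-actin-ring cells with apoptotic nuclear bodies were counted over the whole well as % of all multinucleated cells, duplicate wells, 4 cultures from 2 donors.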

Data set [7] deals with L929. Nature of the data set: Cytotoxicity against mouse L929 cells assessed as reduction of cell viability at 10 to 100 uM after 72 hrs by neutral-red uptake assay. It counts as cell-based. As to conditions: l929, 72 h. The method in brief: as §1
For data set [8], the system named is Osteoclast. Briefly: Proapoptotic activity in human osteoclasts at 10 uM after 7 days using Hoechst 33258 staining. It counts as functional, cell-based. The procedure, abridged: as §2
Data set [9] has as its system L929. Briefly: Cytotoxicity against mouse L929 cells assessed as reduction of cell viability after 72 hrs by neutral-red uptake assay. It counts as cell-based. As to conditions: l929, 72 h. The procedure, abridged: as §1

The source made the active and inactive calls. The calls are words filed in the database; no cut-off is given here.

`O=P(O)(O)C(CSCCO)P(=O)(O)O`: the inhibition result in [1] and in [5] was “Active” each time. Besides, the Activity in [2] was 70%; in data set [3] it was “Toxic”; in data set [7] it was “Toxic”. Besides, in [4], the inhibition entry is “inactive”. Moreover, the outcome in [6] and in [8] was Active.

As for `O=P(O)(O)C(O)(Cn1ccnc1)P(=O)(O)O`, the Activity in data set [2] is 82%.

`O=P(O)(O)C(CN1CCOCC1)P(=O)(O)O`: the Activity in data set [2] is 65%; in data set [3], “Toxic”; in data set [7], “Toxic”. In [5], the inhibition result was “Active”.

In the case of `O=P(O)(O)C(CSc1ccccc1)P(=O)(O)O`, the results for the Activity in data set [2], in [3] and in data set [7] were 34%, “Toxic” and “Toxic”, respectively. Further, the inhibition result in data set [5] is “inactive”.

As for `O=P(O)(O)C(CNc1ccccn1)P(=O)(O)O`, the inhibition entry in data set [1], in data set [4] and in [5] was “Active” throughout. Also, the Activity was 94% in data set [2] and “Dose-dependent effect” in data set [9]. Also, the result in [6] and in data set [8] was Active.

Take `O=P(O)(O)C(CNc1ccccc1)P(=O)(O)O`: the Activity in data set [2] is 66%; in data set [3], “Toxic”; in data set [7], “Toxic”. Moreover, in data set [5], the inhibition entry was “Active”.

Regarding `NCCC(O)(P(=O)(O)O)P(=O)(O)O` [PAMIDRONIC ACID], in data set [4], the inhibition entry is “inactive”. The inhibition result in data set [5] is “Active”. Besides, the Activity entry in data set [9] is recorded as “Dose-dependent effect”. In [6], the result was Active. Moreover, in data set [8], the outcome was inactive.
